# From PubChem BioAssay
# CHOP inh = inhibitors of CHOP promoter induction, primary screen, cell-based, unfolded protein response, luciferase reporter; hit rate 3.8% among 220,000; AID 2732, 2010; CHO-K1 CHOP-promoter luciferase, tunicamycin-induced, 15-18 h; inhibition, % at 10 µM;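 active = compounds that reduced the stress-induced luciferase reporter signal by more than about 70% of percent inhibition, limit read from the data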;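 note: 0% = tunicamycin plus vehicle and 100% = wells without tunicamycin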
# CHOP UPR activ = activators of apoptotic CHOP UPR arm, primary screen, cell-based, CHO-CHOP luciferase reporter, luminescence, uHTS | UPR activation; percent of tunicamycin response over DMSO baseline | activation, % at 10 µM | hit rate 0.34% among 330,000 | AID 449763, 2010;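 active = at 10 µM dose, activation of 40% or more, normalized to positive control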;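 note: 100% = tunicamycin at 10 µg/mL and 0% = DMSO alone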
#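 System: CHO-CHOP luciferase reporter cell line | Buffer or medium: F12 medium containing 10% fetal bovine serum | Doses: One dose, 10 µM in 0.5% DMSO | Times: 6 h compound exposure at 37 °C after overnight seeding | Signal: Luciferase luminescence | Read-out: % activation vs tunicamycin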
# Beta2AR agonist = beta2AR agonists driving receptor internalization, primary screen, cell-based, FAP fluorogen, flow cytometry; Beta-2 adrenergic receptor (Homo sapiens), P07550; Am2.2-beta2AR cells; response, % (no concentration beside the values); hit rate 0.43% among 340,000;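 active = response above a set limit, near 3 SD of response in nonfluorescent compounds, cut at about 42% in these data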
# Target sequence (P07550 whole entry, looked up): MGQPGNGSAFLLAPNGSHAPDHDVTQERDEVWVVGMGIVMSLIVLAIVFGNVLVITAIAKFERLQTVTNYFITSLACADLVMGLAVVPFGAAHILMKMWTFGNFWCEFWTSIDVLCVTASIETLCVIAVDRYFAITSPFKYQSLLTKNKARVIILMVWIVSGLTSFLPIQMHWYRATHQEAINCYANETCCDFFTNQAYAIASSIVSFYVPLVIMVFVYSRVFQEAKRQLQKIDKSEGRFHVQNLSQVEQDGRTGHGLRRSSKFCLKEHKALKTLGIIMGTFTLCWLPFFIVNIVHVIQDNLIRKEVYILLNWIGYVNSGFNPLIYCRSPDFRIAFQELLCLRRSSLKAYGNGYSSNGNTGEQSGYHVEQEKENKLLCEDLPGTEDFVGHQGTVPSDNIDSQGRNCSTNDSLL
# VLA-4 inh = inhibition in human VLA-4 binding assay, primary screen, VLA-4 allosteric modulator project, MLPCN library, flow cytometry, VLA-4 expressing cells; Integrin alpha-4 (Homo sapiens), P13612; ligand binding flow cytometry; inhibition, % (about 7 µM as worked out from the volumes in the protocol); hit rate 0.2% among 330,000; in the data active = inhibition above about 50%
# XBP1 UPR activ = activators of adaptive XBP1 UPR arm, primary screen, cell-based, CHO-XBP1 luciferase reporter, luminescence, uHTS. IRE1-XBP1 UPR activation; percent of tunicamycin response, DMSO as zero. activation, % at 20 µM. hit rate 0.33% among 330,000;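 active = versus positive control, 20 µM dose yields 30% or more activation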;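 note: 100% = tunicamycin at 10 µg/mL and 0% = DMSO only wells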
#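 Assay system: CHO-XBP1 luciferase reporter cells; Schedule: 6 h treatment, 37 °C; Detection: glow luminescence from Steady-Glo reagent; Benchmarks: high control tunicamycin 10 µg/mL final, low control DMSO vehicle only.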
# * marks the source's active call; other numbers are inactive results; nt = not tested or not shown. Only a selection was taken, and hits are over-represented in it overall.
SMILES,CHOP inh,CHOP UPR activ,Beta2AR agonist,VLA-4 inh,XBP1 UPR activ
CCOc1cc(/C=N/N=C(N)N)ccc1OCc1ccc(Cl)cc1,108.5*,nt,45.8*,16.9,nt
Cc1ccc(-n2cc(C(=O)c3cc(Cl)ccc3O)cc(C#N)c2=O)cc1,33.7,3.6,8.5,-14.0,3.2
O=Cc1cn(-c2ccccc2)nc1-c1cc2ccccc2oc1=O,88.0*,-1.3,-0.7,-18.0,0.6
CCOc1cc(/C=N/O)ccc1OCc1ccc(F)cc1,37.6,1.3,6.8,-0.3,6.2
Cc1ccccc1NCC(=O)N/N=C/C(Br)=C/c1ccccc1,94.1*,0.6,-2.2,7.4,-0.4
COc1ccccc1C1CC(=O)Oc2c(C(C)C)ccc(C)c21 (centres undefined),nt,1.1,-2.3,nt,-0.2
CCn1ncc(Br)c1C(=O)N(C)C12CC3CC(CC(C3)C1)C2,87.1*,-1.5,-2.9,5.5,-3.0
COc1nc(C)nc2c1sc(=S)n2C,71.0*,-0.7,-0.2,-0.7,0.0
COc1ccc(/C=C/C(=O)OCC(=O)NC2CCCC2)cc1,nt,-0.3,-3.8,20.8,-1.5
O=C(Nc1ccc(Cc2ccncc2)cc1)c1cccc([N+](=O)[O-])c1,-20.7,0.7,-2.8,3.7,1.2
Cc1ccc(-c2nc(C#N)c(NCC3CCCO3)o2)cc1 (centres undefined),17.7,3.1,-2.9,-7.1,5.4
O=C(c1ccc(Cl)cc1)N(Cc1ccco1)C1CCS(=O)(=O)C1 (centres undefined),nt,1.0,-3.7,8.7,-0.9
CN(C)S(=O)(=O)c1cccc(CNCC2COc3ccccc3O2)c1 (centres undefined),nt,2.6,2.5,17.4,-2.7
COc1ccc(-c2nnc3ccc(SCC(=O)N4CCCC4)nn23)cc1,6.8,-1.0,-19.3,9.6,-2.8
CCOc1ccc(-c2n[nH]c(C)c2-c2ccccc2OC)c(O)c1,87.1*,-0.4,-11.2,-0.8,-3.1
Cc1cc(NC(=O)C(C)SCC(=O)N(C)CC(=O)Nc2ccccc2C(F)(F)F)no1 (centres undefined),nt,-0.7,-7.5,nt,-0.6
Cc1ccc(-c2nc(S(=O)(=O)c3ccc(F)cc3)c(SCC(=O)NCC3CCCO3)o2)cc1 (centres undefined),70.2*,-0.5,-8.0,5.3,0.3
COc1cc2c(cc1NC(=O)CN1C(=O)NC3(CCc4ccccc43)C1=O)oc1ccccc12 (centres undefined),79.4*,12.6,14.2,15.6,9.9
Cc1ccccc1NC(=O)c1cc(C(=O)c2cc(Cl)ccc2O)cn(-c2ccccc2C)c1=O,70.4*,6.6,19.8,30.1,2.8
COc1ccccc1N=Cc1c(C)c(C#N)c2[nH]c3ccccc3n2c1=O,84.3*,2.7,17.7,-20.7,-1.4
COc1ccc(C(=O)NN(C)c2nc(-c3ccccc3)nnc2C(F)(F)F)cc1,14.3,-1.4,49.1*,8.3,-5.6
CCOC(=O)c1ccc(NC(=O)CCc2nc(-c3ccccc3)no2)cc1,78.6*,-1.4,-17.1,9.1,-0.4
COc1ccccc1N1CCN(c2ccc(-c3ccccc3)nn2)CC1,78.8*,-4.6,22.8,42.3,-4.7
C=CCN1C(=O)N(c2ccccc2)C(=O)C1CC(=O)Nc1ccc(OC)cc1 (centres undefined),nt,2.2,3.0,11.9,-1.8
CCOc1ccc(C(=O)c2cc([N+](=O)[O-])ccc2Cl)cc1,82.4*,-0.3,-1.2,24.0,3.6
SMILES,CHOP inh,CHOP UPR activ,Beta2AR agonist,VLA-4 inh,XBP1 UPR activ
Clc1ccc2nc(-c3ccc(Br)s3)cn2c1,75.1*,-4.7,-6.8,5.8,-3.0
Fc1ccc(Oc2nccc(-c3ccc(Cl)cc3)n2)cc1,81.0*,4.0,-6.2,16.5,7.4
CC(=Nc1cccc(C)c1)c1sc2ccccc2c1O,77.4*,2.5,5.8,-2.6,0.7
N#CCc1ccc(NS(=O)(=O)c2ccc(C3CCCCC3)cc2)cc1,81.1*,nt,-1.1,8.2,nt
Cc1cc(Cl)ccc1OC(C)C(=O)Nc1ccc([N+](=O)[O-])cn1 (centres undefined),74.8*,0.5,0.6,-4.4,-4.8
Cc1ccc(C)c(NC(=O)CSc2nnc(-c3cc(C)[nH]n3)n2N)c1,nt,-1.1,-0.3,10.8,-2.6
O=C1c2ccccc2C(=O)N1Nc1ccccc1,17.4,-0.2,0.5,-3.8,-1.6
CCOC(=O)Cn1nnnc1CN(Cc1ccc(OC)cc1)Cc1cc2cc(C)ccc2[nH]c1=O,-16.1,-0.7,38.6,14.3,-3.7
NC(=O)CC(NC(=O)Cc1cccc2ccccc12)c1ccc(N2CCN(c3ccccc3)CC2)c([N+](=O)[O-])c1 (centres undefined),86.9*,3.6,7.6,-2.7,-3.1
O=C(/C=C/c1ccccc1Cl)Nc1ccc2c(c1)C(=O)NC2=O,94.4*,1.0,10.2,11.3,-0.9
CC1CCN(CC(CS(=O)(=O)c2ccc([N+](=O)[O-])cc2)N2CCC(C)CC2)CC1 (centres undefined),71.0*,33.6,4.5,19.3,-4.6
C=CCSC1=NNC(c2ccc(C(C)(C)C)cc2)=NN1,-16.8,6.2,-1.6,16.5,-2.0
Nc1ccc(S(=O)(=O)Nc2nccs2)cc1N=Nc1ccccc1[N+](=O)[O-],nt,nt,5.7,nt,nt
CC(C)Cn1c(N)c(C(=O)COC(=O)c2cccnc2Cl)c(=O)n(C)c1=O,9.5,-0.3,-2.2,8.2,-2.4
COc1ccc(C(=O)OCC2CC(c3ccccc3)N(C)O2)cc1 (centres undefined),79.7*,-1.1,4.2,8.3,-1.0
O=C(NCc1ccco1)c1ccc(N2CCCCC2)c([N+](=O)[O-])c1,70.5*,5.6,-0.7,21.2,4.0
CCOC(=O)c1c(N)sc(C(O)(C(F)(F)F)C(F)(F)F)c1-c1ccccc1,104.7*,-0.3,7.2,13.0,-0.6
CCC(C)(C)C1CCC(=NNS(=O)(=O)c2ccc(C)c([N+](=O)[O-])c2)CC1 (centres undefined),70.4*,-1.5,2.0,16.7,-0.4
COc1cc2c(cc1OC)C(c1ccsc1)CC(=O)N2 (centres undefined),-4.2,-1.2,-3.0,12.8,1.3
O=C(CN1C(=O)/C(=C/c2ccccc2)SC1=S)N1CCN(CCc2ccccn2)CC1,nt,1.3,-6.8,10.1,-4.2
CCCCNc1oc(-c2ccc(OC)cc2)nc1S(=O)(=O)c1ccccc1,71.8*,1.0,-4.5,10.3,-0.7
Cc1ccc(CNS(=O)(=O)c2ccc3c(c2)C(C)(C)C(=O)N3C)cc1,nt,-0.4,2.0,-6.4,0.4
Cc1cc(CN(C)C(=O)CC2C(=O)NCCN2Cc2ccc(F)c(F)c2)on1 (centres undefined),-1.0,-0.9,1.1,1.5,-3.2
Cc1occc1C(=O)N1CCN(c2ccc(Cl)c(Cl)c2)CC1,75.1*,1.5,-2.3,-1.5,-1.1
Cc1cc2ncn(S(=O)(=O)c3ccc(S(=O)(=O)N4CCOCC4)cc3)c2cc1C,46.7,-2.4,2.2,-0.2,4.0
